Legend:
HepG2 = assay: (§1) Cytotoxicity against human Hep G2 after 48 hrs by MTT assay; type: functional
Method in brief: (§2)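 Cells grown in RPMI 1640 with 10% FBS, trypsinized at 70% confluence; 1.0 × 10^4 cells per well cultured 24 h before treatment. Compounds at 100-3.125 µM, vehicle 0.1% DMSO, 48 h exposure; MTT read at 570 nm. IC50 where 100 × (C − T)/(C − B) = 50, derived by LOGIT method; mean ± SD of three independent experiments.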

MCF7 = assay: Cytotoxicity against human MCF7 after 48 hrs by MTT assay; type: functional, cell-based; details: for IC50: MCF7, 48 h; method in brief: as §2
NCI-H460 = assay: Cytotoxicity against human NCI-H460 after 48 hrs by MTT assay; type: functional, cell-based; details: for IC50: NCI-H460, 48 h; method in brief: as §2
SF-268 = assay: Cytotoxicity against human SF-268 after 48 hrs by MTT assay; type: functional, cell-based; details: for IC50: SF-268, 48 h; method in brief: as §2
[1] = as §1; type: functional; details: HepG2, 48 h; method in brief: as §2

C[C@@H]1CC[C@@]2(OC1)O[C@H]1C[C@H]3[C@@H]4CC=C5C[C@@H](O[C@@H]6O[C@H](CO)[C@@H](O[C@@H]7O[C@@H](C)[C@H](O)[C@@H](O)[C@H]7O[C@@H]7O[C@H](CO)[C@@H](O)[C@H](O)[C@H]7O)[C@H](O)[C@H]6O[C@@H]6O[C@@H](C)[C@H](O)[C@@H](O)[C@H]6O)CC[C@]5(C)[C@H]4CC[C@]3(C)[C@@]1(O)[C@@H]2C
Activity (HepG2): Not toxic | Activity (MCF7): Not toxic | Activity (NCI-H460): Not toxic | Activity (SF-268): Not toxic

C[C@@H]1CC[C@@]2(OC1)O[C@H]1C[C@H]3[C@@H]4CC[C@H]5C[C@@H](O[C@@H]6O[C@H](CO)[C@H](O[C@@H]7O[C@H](CO)[C@@H](O)[C@H](O[C@@H]8OC[C@@H](O)[C@H](O)[C@H]8O)[C@H]7O[C@@H]7O[C@H](CO)[C@@H](O)[C@H](O)[C@H]7O)[C@H](O)[C@H]6O)CC[C@]5(C)[C@H]4CC[C@]3(C)[C@H]1[C@@H]2C [DEGALACTOTIGONIN]
IC50 [1]: 0.25 µM | IC50 (MCF7): 1.57 µM | IC50 (NCI-H460): 4.49 µM | IC50 (SF-268): 3.19 µM

CC[C@@]1(O)C(=O)OCc2c1cc1n(c2=O)Cc2cc3cc(O)ccc3nc2-1 [HYDROXYCAMPTOTHECIN]
IC50 [1]: 6.49 µM | IC50 (MCF7): 19.1 µM | IC50 (NCI-H460): 38.6 µM | IC50 (SF-268): 29.9 µM

C[C@@H]1C[C@H](O)[C@@]2(OC1=O)O[C@H]1[C@H](O)[C@H]3[C@@H]4CC[C@H]5C[C@@H](O[C@@H]6O[C@H](CO)[C@H](O[C@@H]7O[C@H](CO)[C@@H](O)[C@H](O[C@@H]8OC[C@@H](O)[C@H](O)[C@H]8O)[C@H]7O[C@@H]7OC[C@H](O)[C@H](O)[C@H]7O)[C@H](O)[C@H]6O[C@@H]6O[C@@H](C)[C@H](O)[C@@H](O)[C@H]6O)CC[C@]5(C)[C@H]4CC[C@]3(C)[C@H]1[C@@H]2C
Activity (HepG2): Not toxic | Activity (MCF7): Not toxic | Activity (NCI-H460): Not toxic | Activity (SF-268): Not toxic

C[C@H]1CO[C@@]2(O[C@H]3C[C@H]4[C@@H]5CC[C@H]6C[C@@H](O[C@@H]7O[C@H](CO)[C@H](O[C@@H]8O[C@H](CO)[C@@H](O)[C@H](O[C@@H]9OC[C@@H](O)[C@H](O)[C@H]9O)[C@H]8O[C@@H]8O[C@H](CO)[C@@H](O)[C@H](O)[C@H]8O)[C@H](O)[C@H]7O)CC[C@]6(C)[C@H]5CC[C@]4(C)[C@H]3[C@@H]2C)[C@@H](O[C@@H]2O[C@H](CO)[C@@H](O)[C@H](O)[C@H]2O)C1
Activity (HepG2): Not toxic | Activity (MCF7): Not toxic | Activity (NCI-H460): Not toxic | Activity (SF-268): Not toxic

C[C@@H]1C[C@H](O)[C@@]2(OC1=O)O[C@H]1C[C@H]3[C@@H]4CC[C@H]5C[C@@H](O[C@@H]6O[C@H](CO)[C@H](O[C@@H]7O[C@H](CO)[C@@H](O)[C@H](O[C@@H]8OC[C@@H](O)[C@H](O)[C@H]8O)[C@H]7O[C@@H]7OC[C@H](O)[C@H](O)[C@H]7O)[C@H](O)[C@H]6O[C@@H]6O[C@@H](C)[C@H](O)[C@@H](O)[C@H]6O)CC[C@]5(C)[C@H]4CC[C@]3(C)[C@H]1[C@@H]2C
Activity (HepG2): Not toxic | Activity (MCF7): Not toxic | Activity (NCI-H460): Not toxic | Activity (SF-268): Not toxic

C[C@@H]1CC[C@@]2(OC1)O[C@H]1[C@H](O)[C@H]3[C@@H]4CC[C@H]5C[C@@H](O[C@@H]6O[C@H](CO)[C@H](O[C@@H]7O[C@H](CO)[C@@H](O)[C@H](O[C@@H]8OC[C@@H](O)[C@H](O)[C@H]8O)[C@H]7O[C@@H]7O[C@H](CO)[C@@H](O)[C@H](O)[C@H]7O)[C@H](O)[C@H]6O)CC[C@]5(C)[C@H]4CC[C@]3(C)[C@H]1[C@@H]2C
Activity (HepG2): Not toxic | Activity (MCF7): Not toxic | Activity (NCI-H460): Not toxic | Activity (SF-268): Not toxic

C[C@@H]1C[C@H](O)[C@@]2(OC1=O)O[C@H]1[C@H](O)[C@H]3[C@@H]4CC[C@H]5C[C@@H](O[C@@H]6O[C@H](CO)[C@H](O[C@@H]7O[C@H](CO)[C@@H](O)[C@H](O[C@@H]8O[C@H](CO)[C@@H](O)[C@H](O)[C@H]8O)[C@H]7O[C@@H]7O[C@H](CO)[C@@H](O)[C@H](O)[C@H]7O)[C@H](O)[C@H]6O)CC[C@]5(C)[C@H]4CC[C@]3(C)[C@H]1[C@@H]2C
Activity (HepG2): Not toxic | Activity (MCF7): Not toxic | Activity (NCI-H460): Not toxic | Activity (SF-268): Not toxic
